Measured values published in ChEMBL document CHEMBL1129639, “Synthesis and cardiotonic activity of novel pyrimidine derivatives: crystallographic and quantum chemical studies” (J Med Chem, 1996).

How the values were obtained:
[1] = molecular target: T1, Adenosine receptor A1 (Cavia porcellus, UniProt P47745); assay: Inhibition of [3H]-CHA binding to Adenosine A1 receptor in guinea pig heart
T1 sequence (P47745 whole entry): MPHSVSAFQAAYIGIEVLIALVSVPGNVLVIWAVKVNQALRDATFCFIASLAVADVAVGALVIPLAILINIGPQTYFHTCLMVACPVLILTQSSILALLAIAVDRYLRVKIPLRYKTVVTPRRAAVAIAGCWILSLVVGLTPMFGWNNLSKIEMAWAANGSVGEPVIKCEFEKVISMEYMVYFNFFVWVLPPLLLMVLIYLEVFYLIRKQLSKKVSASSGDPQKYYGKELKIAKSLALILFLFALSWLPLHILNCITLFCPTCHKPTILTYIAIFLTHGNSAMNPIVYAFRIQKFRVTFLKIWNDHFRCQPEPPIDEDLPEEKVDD
How it was run: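 Guinea pig heart membranes prepared in 50 mM Tris-HCl pH 7.4 and pretreated with adenosine deaminase 2 IU/mL for 30 min at 37 °C. Incubated with 1 nM [3H]CHA, membranes from 15 mg tissue, 120 min at 23 °C. Bound ligand separated by GF/B filtration; nonspecific binding defined with (R)-PIA. Six concentrations tested in triplicate; IC50 by probit analysis.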

[2] = species: Cavia porcellus; assay: Effect on the contractile force of spontaneously beating atria from Reserpine-treated guinea pigs as percentage variation from the control at concentration of 10E-5 M; format: functional
How it was run: (§1)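 Atria from reserpine-treated guinea pigs (reserpine 2 mg/kg ip, 48 and 24 h before death; only tyramine-unresponsive preparations used). Bath solution at 29 °C, gassed 95% O2/5% CO2, pH 7.5, resting tension […]. After 90 min equilibration, compound added cumulatively, 5 min per concentration. Isometric developed-tension amplitude or beating rate given as % variation from untreated control. Mean ± SEM, 6-10 assays.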

[3] = species: Cavia porcellus; assay: Effect on the contractile force of spontaneously beating atria from Reserpine-treated guinea pigs as percentage variation from the control at concentration of 10E-6 M; format: functional; how it was run: as §1
[4] = species: Cavia porcellus; assay: Effect on the contractile force of spontaneously beating atria from Reserpine-treated guinea pigs as percentage variation from the control at concentration of 3 x 10E-4 M; format: functional; how it was run: as §1
[5] = species: Cavia porcellus; assay: Effect on the contractile force of spontaneously beating atria from Reserpine-treated guinea pigs as percentage variation from the control at concentration of 3 x 10E-5 M; format: functional; how it was run: as §1
[6] = species: Cavia porcellus; assay: Effect on the contractile force of spontaneously beating atria from Reserpine-treated guinea pigs as percentage variation from the control at concentration of 3 x 10E-6 M; format: functional; how it was run: as §1
[7] = species: Cavia porcellus; assay: Effect on the frequency rate of spontaneously beating atria from Reserpine-treated guinea pigs as percentage variation from the control at concentration of 10E-3 M; format: functional; how it was run: as §1
[8] = species: Cavia porcellus; assay: Effect on the frequency rate of spontaneously beating atria from Reserpine-treated guinea pigs as percentage variation from the control at concentration of 10E-4 M; format: functional; how it was run: as §1
[9] = species: Cavia porcellus; assay: Effect on the frequency rate of spontaneously beating atria from Reserpine-treated guinea pigs as percentage variation from the control at concentration of 10E-5 M; format: functional; how it was run: as §1
[10] = species: Cavia porcellus; assay: Effect on the frequency rate of spontaneously beating atria from Reserpine-treated guinea pigs as percentage variation from the control at concentration of 10E-6 M; format: functional; how it was run: as §1
[11] = species: Cavia porcellus; assay: Inotropic effect in electrically driven left atrium from reserpine-treated guinea pigs at concentration of 10E-3 M; format: functional, Cardiac atrium
How it was run: (§2)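 Electrically driven left atrium from reserpine-treated guinea pigs (tyramine-unresponsive), 29 °C, pH 7.5, resting tension […], 90 min equilibration. Compound dissolved in DMSO and added cumulatively, 5 min per step. Where used, adenosine deaminase was preincubated 20 min, and basal force was taken after ADA addition. Developed tension given as % change over control. Mean ± SEM of six assays.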

[12] = species: Cavia porcellus; assay: Inotropic effect in electrically driven left atrium from reserpine-treated guinea pigs at concentration of 10E-4 M; format: functional, Cardiac atrium; how it was run: as §2
[13] = species: Cavia porcellus; assay: Inotropic effect in electrically driven left atrium from reserpine-treated guinea pigs at concentration of 10E-5 M; format: functional, Cardiac atrium; how it was run: as §2
[14] = species: Cavia porcellus; assay: Inotropic effect in electrically driven left atrium from reserpine-treated guinea pigs at concentration of 10E-6 M; format: functional, Cardiac atrium; how it was run: as §2
[15] = species: Cavia porcellus; assay: Inotropic effect in electrically driven left atrium from reserpine-treated guinea pigs at concentration of 3 x 10E-4 M; format: functional, Cardiac atrium; how it was run: as §2
[16] = species: Cavia porcellus; assay: Inotropic effect in electrically driven left atrium from reserpine-treated guinea pigs at concentration of 3 x 10E-5 M; format: functional, Cardiac atrium; how it was run: as §2
[17] = species: Cavia porcellus; assay: Inotropic effect in electrically driven left atrium from reserpine-treated guinea pigs at concentration of 3 x 10E-6 M; format: functional, Cardiac atrium; how it was run: as §2
[18] = species: Cavia porcellus; assay: Ionotropic Response to 8-Phenyltheophylline (10e-4 M) in Electrically driven Left atrium from Resperpine-Treated Guinea pigs at the concentration of 10E-4 M; format: functional, Cardiac atrium
How it was run: (§3)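 Electrically driven left atrium from reserpine-treated guinea pigs, 29 °C, pH 7.5. Cumulative 8-phenyltheophylline concentration-effect curves were run without or with 3 × 10^-5 to 3 × 10^-4 M test compound (DMSO). Developed tension given as % variation from control. Mean ± SEM of four assays from four experiments; Student's t-test against the 8-phenyltheophylline-only atrium.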

[19] = species: Cavia porcellus; assay: Ionotropic Response to 8-Phenyltheophylline (10e-4 M) in Electrically driven Left atrium from Resperpine-Treated Guinea pigs at the concentration of 3 x 10E-5 M; format: functional, Cardiac atrium; how it was run: as §3
[20] = species: Cavia porcellus; assay: Compound was evaluated for its effect on the frequency rate of spontaneously beating atria from Reserpine-treated guinea pigs as percentage variation from the control at concentration of 3 x 10E-4 M; format: functional; how it was run: as §1
[21] = species: Cavia porcellus; assay: Compound was evaluated for its effect on the frequency rate of spontaneously beating atria from Reserpine-treated guinea pigs as percentage variation from the control at concentration of 3 x 10E-5 M; format: functional; how it was run: as §1
[22] = species: Cavia porcellus; assay: Compound was evaluated for its effect on the frequency rate of spontaneously beating atria from Reserpine-treated guinea pigs as percentage variation from the control at concentration of 3 x 10E-6 M; format: functional; how it was run: as §1
[23] = species: Cavia porcellus; assay: Effect on the contractile force of spontaneously beating atria from Reserpine-treated guinea pigs as percentage variation from the control at concentration of 10E-3 M; format: functional; how it was run: as §1
[24] = species: Cavia porcellus; assay: Effect on the contractile force of spontaneously beating atria from Reserpine treated guinea pigs as percentage variation from the control at concentration of 10E-4 M; format: functional; how it was run: as §1
[25] = species: Cavia porcellus; assay: Ionotropic Response to 8-Phenyltheophylline (10E-4) in Electrically driven Left atrium from Resperpine-Treated Guinea pigs at the concentration of 3 x 10E-4 M; format: functional, Cardiac atrium; how it was run: as §3
[26] = species: Cavia porcellus; assay: Ionotropic Response to 8-Phenyltheophylline (10e-5 M) in Electrically driven Left atrium from Resperpine-Treated Guinea pigs at the concentration of 10E-4 M; format: functional, Cardiac atrium; how it was run: as §3
[27] = species: Cavia porcellus; assay: Ionotropic Response to 8-Phenyltheophylline (10e-5 M)in Electrically driven Left atrium from Resperpine-Treated Guinea pigs at the concentration of 3 x 10E-5 M; format: functional, Cardiac atrium; how it was run: as §3
[28] = species: Cavia porcellus; assay: Ionotropic Response to 8-Phenyltheophylline (10E-5) in Electrically driven Left atrium from Resperpine-Treated Guinea pigs at the concentration of 3 x 10E-4 M; format: functional, Cardiac atrium; how it was run: as §3
[29] = species: Cavia porcellus; assay: Ionotropic Response to 8-Phenyltheophylline (3 x 10E-5 M) in Electrically driven Left atrium from Resperpine-Treated Guinea pigs at the concentration of 10E-4 M; format: functional, Cardiac atrium
How it was run: (§4)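 Guinea pigs pretreated with reserpine (2 mg/kg ip) 48 and 24 h before sacrifice; atria unresponsive to tyramine (2 µg/mL) used. Left atrium electrically driven, in oxygenated salt solution (95% O2/5% CO2, pH 7.5, 29 °C), resting tension […], isometric developed tension. 90 min equilibration; test agent present while cumulative 8-phenyltheophylline curves run, 5 min per concentration; % variation from control; mean ± SEM, four assays.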

[30] = species: Cavia porcellus; assay: Ionotropic Response to 8-Phenyltheophylline (3 x 10E-5 M) in Electrically driven Left atrium from Resperpine-Treated Guinea pigs at the concentration of 3 x 10E-4 M; format: functional, Cardiac atrium; how it was run: as §4
[31] = species: Cavia porcellus; assay: Ionotropic Response to 8-Phenyltheophylline (3 x 10E-5 M) in Electrically driven Left atrium from Resperpine-Treated Guinea pigs at the concentration of 3 x 10E-5 M; format: functional, Cardiac atrium; how it was run: as §4
[32] = species: Cavia porcellus; assay: Ionotropic Response to 8-Phenyltheophylline (3 x 10E-6 M) in Electrically driven Left atrium from Resperpine-Treated Guinea pigs at the concentration of 10E-4 M; format: functional, Cardiac atrium; how it was run: as §4
[33] = species: Cavia porcellus; assay: Ionotropic Response to 8-Phenyltheophylline (3 x 10E-6 M) in Electrically driven Left atrium from Resperpine-Treated Guinea pigs at the concentration of 3 x 10E-4 M; format: functional, Cardiac atrium; how it was run: as §4
[34] = species: Cavia porcellus; assay: Ionotropic Response to 8-Phenyltheophylline (3 x 10E-6 M) in Electrically driven Left atrium from Resperpine-Treated Guinea pigs at the concentration of 3 x 10E-5 M; format: functional, Cardiac atrium; how it was run: as §4
[35] = species: Cavia porcellus; assay: Ionotropic Response to 8-Phenyltheophylline in Electrically driven Left atrium from Resperpine-Treated Guinea pigs at the concentration of 10E-4 M; format: functional, Cardiac atrium; how it was run: as §4
[36] = species: Cavia porcellus; assay: Ionotropic Response to 8-Phenyltheophylline in Electrically driven Left atrium from Resperpine-Treated Guinea pigs at the concentration of 3 x 10E-4 M; format: functional, Cardiac atrium; how it was run: as §4
[37] = species: Cavia porcellus; assay: Ionotropic Response to 8-Phenyltheophylline in Electrically driven Left atrium from Resperpine-Treated Guinea pigs at the concentration of 3 x 10E-5 M; format: functional, Cardiac atrium; how it was run: as §4

COC(=O)c1cnc(N(C)C)nc1Cc1ccccc1
IC50 [1]: 21.3 µM
Variation [2]: 8.97%
Variation [3]: 0%
Variation [4]: -55.28%
Variation [5]: -6.54%
Variation [6]: 5.83%
Variation [7]: -100%
Variation [8]: -16.06%
Variation [9]: 0%
Variation [10]: 0%
Variation [11]: -100%
Variation [12]: -14.2%
Variation [13]: 7.45%
Variation [14]: 0%
Variation [15]: -48.3%
Variation [16]: -5.21%
Variation [17]: 4.85%
Variation [18]: 19%
Variation [19]: 20.2%
Variation [20]: -55.15%
Variation [21]: -8.03%
Variation [22]: 0%
Variation [23]: -100%
Variation [24]: -13.54%
Variation [25]: -6.66%
Variation [26]: -3.33%
Variation [27]: 11%
Variation [28]: -22.2%
Variation [29]: 2.72%
Variation [30]: -11%
Variation [31]: 14.9%
Variation [32]: -4.34%
Variation [33]: -28.9%
Variation [34]: 8.79%
Variation [35]: -9.37%
Variation [36]: -33.52%
Variation [37]: -6.66%
